ChEMBL document CHEMBL2321751, “Optimization of chloronitrobenzamides (CNBs) as therapeutic leads for human African trypanosomiasis (HAT)” (J Med Chem, 2013)
≈ marks a conversion by molar mass, not a printed value.

Experiments:
[1] = Kinetic solubility of the compound in PBS buffer at pH 7.4 after 18 hrs by UV spectrophotometric analysis; type: physicochemical; settings: for solubility kinetic at 18 h: PBS buffer, pH 7.4, read-out: Kinetic_solubility
Outline: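 Compound from a 10 mM stock was added to PBS pH 7.4 and left 18 h at room temperature. The suspension was filtered, and the filtrate was mixed 1:1 with 1-propanol. Solubility was derived from UV spectrum AUC (250–500 nm) relative to a 1-propanol/PBS reference. Run in triplicate.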

[2] = Kinetic solubility of the compound in PBS buffer at pH 3.0 after 18 hrs by UV spectrophotometric analysis; type: physicochemical; settings: read-out: Kinetic_solubility
Raji = assay: Cytotoxicity against human Raji cells after 72 hrs by Cell Titre Glo assay; type: cell-based
Outline: (§1)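 Human cells grown to 80% confluence were plated in 384-well format and received compound dilutions by pin tool. After 72 h at 37 °C in 5% CO2, viability was measured by CellTiter-Glo luminescence.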

BJ = assay: Cytotoxicity against human BJ cells after 72 hrs by Cell Titre Glo assay; type: cell-based; outline: as §1
HEK293 = assay: Cytotoxicity against HEK293 cells after 72 hrs by Cell Titre Glo assay; type: cell-based; settings: Homo sapiens, HEK293, 72 h; outline: as §1
HepG2 = assay: Cytotoxicity against human HepG2 cells after 72 hrs by Cell Titre Glo assay; type: cell-based; settings: HepG2, 72 h; outline: as §1
[3] = tested on: Trypanosoma brucei brucei; assay: Antitrypanosomal activity against Trypanosoma brucei brucei 221 after 48 hrs by Cell Titre Glo assay; type: functional, organism-based; settings: Trypanosoma brucei, 221, 48 h
Outline: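 Bloodstream-form parasites grown in HMI-9 with 10% heat-inactivated FBS, 10% Serum Plus and penicillin/streptomycin at 37 °C, 5% CO₂, to 1 × 10⁶ cells/mL. Diluted to 1 × 10⁴ cells/mL, then dosed with a DMSO dilution series by pin transfer. Incubated 48 h at 37 °C, 5% CO₂. Viability read by CellTiter-Glo luminescence. EC₅₀ from a variable-slope sigmoidal fit. Mean of six replicates, errors as 95% CI.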

[4] = Half life in human liver microsomes; type: ADME, Microsome
Outline: (§2)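 Liver microsomes (human: pooled from 200 mixed-gender donors; mouse: female […]) were diluted in 0.1 M potassium phosphate, pH 7.4, with EDTA, then spiked from a 2 mM DMSO/acetonitrile compound stock. Reactions were started with cofactor solutions A+B and kept at 37 °C with shaking. Samples at 0, 0.5, 1, 2 and 4 h were quenched with cold methanol containing 10 μM warfarin and analysed by UPLC-MS (SIR). k = −2.303 × slope of log peak-area ratio versus time; t1/2 = 0.693/k.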

[5] = Half life in mouse liver microsomes; type: ADME, Microsome; outline: as §2
[6] = tested on: Trypanosoma brucei gambiense; assay: Antitrypanosomal activity against Trypanosoma brucei gambiense KO48 after 70 hrs by Alamar Blue assay; type: functional, organism-based; settings: KO48, 70 h
Outline: (§3)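 T. b. gambiense strains were grown in HMI-9 with 15% heat-inactivated FBS and 5% human serum. 10000 trypanosomes per well were seeded into serial drug dilutions and held 70 h at 37 °C in humidified 5% CO2. Resazurin was then added for a further 4–6 h, and fluorescence was read (ex 536/em 588 nm). IC50 was taken by linear regression from sigmoidal dose-inhibition curves.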

[7] = tested on: Trypanosoma brucei gambiense; assay: Antitrypanosomal activity against Trypanosoma brucei gambiense DAL 898R after 70 hrs by Alamar Blue assay; type: functional, organism-based; outline: as §3
[8] = tested on: Trypanosoma brucei gambiense; assay: Antitrypanosomal activity against Trypanosoma brucei gambiense STIB930 after 70 hrs by Alamar Blue assay; type: functional, organism-based; settings: STIB930, 70 h; outline: as §3
[9] = Permeability of the compound at pH 7.4 by PAMPA; type: ADME; settings: PAMPA, read-out: permeability
Outline: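 Compound (10 mM DMSO stock) was diluted in system solution buffer pH 7.4 and placed in the donor chamber of a PAMPA sandwich whose membrane was coated with GIT lipid. Acceptor buffer filled the acceptor chamber, and the assembly was stirred for 30 min. Donor and acceptor UV spectra (250–500 nm) were compared with a reference to give the permeability coefficient. Run in triplicate.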

[10] = Permeability of the compound at pH 3.0 by PAMPA; type: ADME; settings: read-out: permeability
[11] = tested on: Trypanosoma brucei rhodesiense; assay: Antitrypanosomal activity against bloodstream forms of wild type Trypanosoma brucei rhodesiense STIB900 after 70 hrs by Alamar Blue assay; type: functional, organism-based; settings: STIB900, 70 h
Outline: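 T. b. rhodesiense STIB 900 was cultured in MEM with Earle's salts and Baltz supplements (0.2 mM 2-mercaptoethanol, 1 mM Na-pyruvate, 0.5 mM hypoxanthine, 15% heat-inactivated horse serum). 2000 bloodstream forms per well were exposed to serial drug dilutions for 70 h at 37 °C in humidified 5% CO2. Resazurin followed for 2–4 h, read by fluorescence (ex 536/em 588 nm). IC50 came from sigmoidal curves by linear regression.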

## O=C(Nc1cccc(-c2nc3ccccc3s2)c1)c1cc([N+](=O)[O-])ccc1Cl
[1]
  solubility kinetic at 18 h: 0.58 µM (≈ 0.238 µg/mL)
[2]
  solubility kinetic at 18 h: 0.51 µM (≈ 0.209 µg/mL)
Raji
  EC50: > 27000 nM
BJ
  EC50: > 27000 nM
HEK293
  EC50: > 27000 nM
HepG2
  EC50: > 25000 nM
[3]
  EC50: 190 nM
[4]
  half-life: 1 h
[5]
  half-life: 0.18 h
[6]
  EC50: 170 nM
[7]
  EC50: 200 nM
[8]
  EC50: 110 nM
[9]
  Papp: 12 ×10⁻⁶ cm/s
[10]
  Papp: 51 ×10⁻⁶ cm/s
[11]
  EC50: 160 nM

## Cc1ccc(-c2nc3ccccc3s2)cc1NC(=O)c1cc([N+](=O)[O-])c(N2CCN(C)CC2)cc1Cl
[1]
  solubility kinetic at 18 h: 0.7 µM (≈ 0.365 µg/mL)
[2]
  solubility kinetic at 18 h: 0.56 µM (≈ 0.292 µg/mL)
Raji
  EC50: > 25000 nM
BJ
  EC50: > 25000 nM
HEK293
  EC50: > 25000 nM
HepG2
  EC50: > 25000 nM
[3]
  EC50: 41 nM
[4]
  half-life: 1.6 h
[5]
  half-life: 1.3 h
[8]
  EC50: 1 nM
[9]
  Papp: 74 ×10⁻⁶ cm/s
[10]
  Papp: 60 ×10⁻⁶ cm/s
[11]
  EC50: 11 nM

## Cc1ccc(-c2nc3ccccc3s2)cc1NC(=O)c1cc([N+](=O)[O-])c(N2CCNCC2)cc1Cl
[1]
  solubility kinetic at 18 h: 0.08 µM (≈ 0.0406 µg/mL)
[2]
  solubility kinetic at 18 h: 1.15 µM (≈ 0.584 µg/mL)
Raji
  EC50: > 25000 nM
BJ
  EC50: 14500 nM
HEK293
  EC50: > 25000 nM
HepG2
  EC50: > 25000 nM
[4]
  half-life: > 4 h
[5]
  half-life: > 4 h
[8]
  EC50: 2 nM
[9]
  Papp: 4 ×10⁻⁶ cm/s
[10]
  Papp: 0.6 ×10⁻⁶ cm/s
[11]
  EC50: 7 nM

## CN1CCN(c2cc(Cl)c(C(=O)Nc3cccc(-c4nc5ccccc5s4)c3)cc2[N+](=O)[O-])CC1
[1]; buffer, pH 7.4, 18 h, BLD = below limit of detection
  Kinetic_solubility: BLD
[2]
  solubility kinetic at 18 h: 46 µM (≈ 23.4 µg/mL)
Raji
  EC50: 14500 nM
BJ
  EC50: > 25000 nM
HEK293
  EC50: 14200 nM
HepG2
  EC50: 8600 nM
[3]
  EC50: 110 nM
[4]
  half-life: 3.3 h
[5]
  half-life: 0.81 h
[8]
  EC50: 160 nM
[9]
  Papp: 366 ×10⁻⁶ cm/s
[10]
  Papp: 108 ×10⁻⁶ cm/s
[11]
  EC50: 210 nM
